The source made the active and inactive calls. The calls are words filed in the database; no cut-off is given here.
How the values were obtained:
DNA = test: Binding affinity to DNA (unknown origin) assessed as DNA intercalation; assay type: nucleic-acid assay; conditions: Homo sapiens
MV4-11 [1] = test: Anticancer activity against human MV4-11 cells assessed as cell growth inhibition at 50 nM incubated for 72 hrs by CellTiter-Blue Cell Viability Assay relative to control; assay type: functional
Procedure, shortened: (§1)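 Cells plated at 5000/well in RPMI with 10% FBS and penicillin-streptomycin, incubated 24 h at 37 °C, 5% CO2, then exposed to 50 nM compound for 72 h. Viability read by CellTiter-Blue, absorbance at 570 nm 3 h after addition; vehicle and cell-free controls included. Percent growth inhibition given as mean of triplicates.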

MOLM-14 [2] = test: Anticancer activity against human MOLM-14 cells assessed as cell growth inhibition at 50 nM incubated for 72 hrs by CellTiter-Blue Cell Viability Assay relative to control; assay type: functional; procedure, shortened: as §1
[3] = target: Receptor-type tyrosine-protein kinase FLT3 (Homo sapiens) (UniProt P36888); test: Inhibition of FLT3 (unknown origin) at 50 nM by ADP Glo kinase assay relative to control
Procedure, shortened: (§2)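 In-house ADP-Glo assay: 9 ng/µL kinase, 10 µM ATP, 20 µM peptide substrate, 50 nM inhibitor in 25 mM MOPS pH 7.2, 12.5 mM β-glycerophosphate, 25 mM MgCl2, 2 mM EDTA, 0.2 mM DTT, 40 µg/mL BSA. Incubated 3 h, quenched with GLO reagent 40 min, detection reagent 1 h, luminescence read. Percent inhibition, mean of triplicates.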

[4] = target: T1, Serine/threonine-protein kinase haspin (Homo sapiens) (UniProt Q8TF76); test: Inhibition of haspin (unknown origin) at 50 nM by ADP Glo kinase assay relative to control; procedure, shortened: as §2
T1 sequence (whole entry): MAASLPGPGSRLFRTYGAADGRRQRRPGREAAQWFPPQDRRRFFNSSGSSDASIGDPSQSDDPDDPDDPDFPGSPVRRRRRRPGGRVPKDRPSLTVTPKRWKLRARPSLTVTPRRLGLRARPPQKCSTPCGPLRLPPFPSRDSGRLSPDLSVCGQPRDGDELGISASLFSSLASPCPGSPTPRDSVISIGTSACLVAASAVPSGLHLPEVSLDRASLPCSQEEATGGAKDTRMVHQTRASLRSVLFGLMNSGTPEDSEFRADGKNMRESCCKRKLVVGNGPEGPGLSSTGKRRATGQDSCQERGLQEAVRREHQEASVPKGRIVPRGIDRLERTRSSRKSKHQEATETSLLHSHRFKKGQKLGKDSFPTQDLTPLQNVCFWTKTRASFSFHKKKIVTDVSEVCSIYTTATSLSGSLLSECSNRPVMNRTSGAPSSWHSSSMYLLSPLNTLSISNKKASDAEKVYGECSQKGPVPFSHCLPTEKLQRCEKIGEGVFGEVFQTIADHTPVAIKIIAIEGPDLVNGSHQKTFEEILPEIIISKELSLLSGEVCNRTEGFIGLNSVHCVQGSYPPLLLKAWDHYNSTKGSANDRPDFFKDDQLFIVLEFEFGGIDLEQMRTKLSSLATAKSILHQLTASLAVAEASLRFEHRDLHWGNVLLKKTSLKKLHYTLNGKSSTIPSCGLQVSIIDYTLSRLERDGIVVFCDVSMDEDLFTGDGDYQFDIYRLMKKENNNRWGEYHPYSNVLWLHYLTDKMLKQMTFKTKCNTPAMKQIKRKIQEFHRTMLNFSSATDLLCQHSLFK

[5] = target: Receptor-type tyrosine-protein kinase FLT3 (Homo sapiens, UniProt P36888, ITD); test: Inhibition of FLT3 ITD mutant (unknown origin)
MV4-11 [6] = test: Anticancer activity against human MV4-11 cells assessed as reduction in cell proliferation incubated for 72 hrs CellTiter-Blue Cell Viability Assay; assay type: functional
Procedure, shortened: (§3)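 Cells grown in RPMI + 10% FBS + penicillin-streptomycin, seeded 5000 per well, left 24 h at 37 °C, 5% CO2, then given graded compound concentrations for 72 h. CellTiter-Blue viability read as absorbance at 570 nm after 3 h; vehicle and cell-free controls. Nonlinear regression gave GI50; points are means of triplicates, confirmed by two scientists on separate days.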

[7] = target: T1, Serine/threonine-protein kinase haspin (Homo sapiens); test: Inhibition of haspin in human MOLM-14 cells assessed as reduction in histone H3 phosphorylation at Thr3 at 20 nM incubated for 24 hrs by immunoblotting analysis
MOLM-14 [8] = test: Anticancer activity against human MOLM-14 cells expressing FLT3 D835Y mutant assessed as reduction in cell proliferation incubated for 72 hrs CellTiter-Blue Cell Viability Assay; assay type: functional; procedure, shortened: as §3
MOLM-14 [9] = test: Anticancer activity against human MOLM-14 cells expressing FLT3 F691L mutant assessed as reduction in cell proliferation incubated for 72 hrs CellTiter-Blue Cell Viability Assay; assay type: functional; procedure, shortened: as §3
MOLM-14 [10] = test: Anticancer activity against human MOLM-14 cells assessed as reduction in cell proliferation incubated for 72 hrs CellTiter-Blue Cell Viability Assay; assay type: functional; procedure, shortened: as §3
[11] = target: Receptor-type tyrosine-protein kinase FLT3 (Homo sapiens, UniProt P36888, D835Y); test: Inhibition of FLT3 D835Y mutant (unknown origin)
[12] = target: Receptor-type tyrosine-protein kinase FLT3 (Homo sapiens) (UniProt P36888); test: Inhibition of FLT3 in human MOLM-14 cells assessed as reduction in phosphorylation of FLT3 at 5 to 100 nM incubated for 2 hrs by immunoblotting; assay type: cell-based; conditions: dose 5-100 nM
Procedure, shortened: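 MOLM-14 cells exposed to compound at 5, 20 or 100 nM for 2 h, lysed, protein normalized to BSA standard; SDS-PAGE, nitrocellulose transfer, overnight primary antibody, 2 h peroxidase secondary, chemiluminescent detection by CCD. Phospho-FLT3 bands normalized to actin; means of triplicates, SD.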

Row | inhibition [3] | inhibition [4] | SMILES | Activity (MV4-11 [1]) | Activity (MOLM-14 [2]) | also measured
1 | 46% | 41% | O=C(NCc1cc[nH]c1)c1ccc(-c2nc3ccc4[nH]ncc4c3c3c2CCCC3)cc1 | 28% | 39% | –
2 | 81% | 39% | FC(F)(F)c1n[nH]cc1-c1nc2ccc3[nH]ncc3c2c2c1CCCC2 | 92% | 90% | –
3 | 53% | 68% | O=C(NCc1nccs1)c1ccc(-c2nc3ccc4[nH]ncc4c3c3c2CCCC3)cc1 | 60% | 55% | –
4 | 31% | 33% | O=C(NCCn1ccnc1)c1ccc(-c2nc3ccc4[nH]ncc4c3c3c2CCCC3)cc1 | 35% | 42% | –
5 | 94% | 97% | Cc1c[nH]c(CNC(=O)c2ccc(-c3nc4ccc5[nH]ncc5c4c4c3CCCC4)cc2)n1 | 94% | 96% | IC50 [5]: 0.121 nM; GI50 (MV4-11 [6]): 8.9 nM; inhibition [7]: Active; Activity (DNA): inactive; GI50 (MOLM-14 [8]): 4.3 nM; GI50 (MOLM-14 [9]): 2.2 nM; GI50 (MOLM-14 [10]): 22.4 nM; IC50 [11]: 0.024 nM; Activity [12]: Active
6 | 51% | 57% | O=C(NCc1nnn[nH]1)c1ccc(-c2nc3ccc4[nH]ncc4c3c3c2CCCC3)cc1 | 41% | 50% | –
7 | 14% | 26% | Cn1ccnc1CNC(=O)c1ccc(-c2nc3ccc4[nH]ncc4c3c3c2CCCC3)cc1 | 25% | 21% | –

The remaining lines, values behind:

Row | SMILES | inhibition [3] | inhibition [4] | Activity (MV4-11 [1]) | Activity (MOLM-14 [2]) | also measured
8 | O=C1c2c(O)ccc(O)c2C(=O)c2c(NCCNCCO)ccc(NCCNCCO)c21 | – | – | – | – | Activity (DNA): Active
9 | O=C(NCc1c[nH]cn1)c1ccc(-c2nc3ccc4[nH]ncc4c3c3c2CCCC3)cc1 | 49% | 54% | 62% | 67% | –
10 | O=C(NCc1ncc[nH]1)c1ccc(-c2nc3ccc4[nH]ncc4c3c3c2CCCC3)cc1 | 76% | 77% | 80% | 84% | –
11 | O=C(NCCc1ncc[nH]1)c1ccc(-c2nc3ccc4[nH]ncc4c3c3c2CCCC3)cc1 | 71% | 78% | 69% | 73% | –
12 | O=C(NCc1ncc[nH]1)c1ccc(-c2nc3ccc4[nH]ncc4c3c3c2CCCC3)c(F)c1 | 88% | 53% | 79% | 87% | –
13 | O=C(NCc1ncc[nH]1)c1ccc(-c2nc3ccc4[nH]ncc4c3c3c2CCCC3)cc1F | 85% | 76% | 82% | 80% | –
14 | O=C(NCc1nnc[nH]1)c1ccc(-c2nc3ccc4[nH]ncc4c3c3c2CCCC3)cc1 | 49% | 57% | 52% | 48% | –
15 | CCc1nc(C(N)=O)c(Nc2ccc(N3CCC(N4CCN(C)CC4)CC3)c(OC)c2)nc1NC1CCOCC1 [GILTERITINIB] | 93% | 11% | 91% | 87% | inhibition [7]: inactive
